Consider 37 compounds from ChEMBL document CHEMBL4387734, “Design and synthesis of a novel series of cyanoindole derivatives as potent γ-secretase modulators” (Bioorg Med Chem Lett, 2019).

The pIC50 is the negative decadic logarithm of the IC50, by convention in mol/L. The term inhibition in vivo denotes the change of the read-out against control, counted positive when it falls.

A short description of data set [1]: Inhibition of gamma secretase in mouse Neuro2 cells expressing endogenous levels of amyloid precursor protein assessed as reduction in Abeta42 levels incubated for 18 hrs by sandwich ELISA. In kind it is cell-based. An outline of the steps: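 IC50 as concentration reducing Aβ42 by 50%; mean of at least 2 determinations; mouse assay.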
(In an ELISA, binding on a coated surface is turned into a signal by an enzyme label.)

A further data set has as its target Gamma-secretase. Kind of data set: Inhibition of gamma secretase in human SKNBE2 cells expressing human APP695 assessed as reduction in Abeta42 levels incubated for 18 hrs by sandwich ELISA.
Data set [2] in a line: Drug concentration in mouse plasma at 30 mg/kg, po measured after 4 hrs by LC/MS/MS method. In kind it is ADME, organism-based. The procedure, abridged: (§1)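 Mice dosed orally at 30 mg/kg; plasma and brain sampled 4 h post-dose; compound quantified by qualified research LC–MS/MS; brain/plasma ratio at 4 h.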
Data set [3] is described as follows: Drug concentration in mouse brain at 30 mg/kg, po measured after 4 hrs by LC/MS/MS method. The format is ADME, organism-based. As to conditions: read-out: Drug uptake. The procedure, abridged: as §1
Data set [4] relates to Mus musculus. Kind of data set: In vivo inhibition of gamma secretase in mouse assessed as assessed as reduction in Abeta42 levels in brain at 30 mg/kg, po measured after 4 hrs relative to control. In kind it is functional.
The subject of data set [5] is Mus musculus. In words: In vivo inhibition of gamma secretase in mouse increase in Abeta38 levels in brain at 30 mg/kg, po measured after 4 hrs relative to control. The arrangement: scale not given: the % may be the effect or the level left.
A short description of data set [6]: Free drug concentration in mouse brain. As to conditions: in vivo. In kind it is ADME, tissue-based. The procedure, abridged: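 Free brain concentration calculated as fu,b × total brain level (μM), mouse 30 mg/kg p.o., 4 h.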
Data set [7] in a line: Fraction of unbound in rat brain.
In data set [8] the target is Gamma-secretase (Homo sapiens) (UniProt Q96BI3+Q9NZ42+Q8WW43+P49768+Q92542+P49810). In words: Inhibition of gamma secretase in human SKNBE2 cells expressing human APP695 assessed as increase in Abeta38 levels at 10 uM incubated for 18 hrs by sandwich ELISA. The format is cell-based. Also noted: scale not given: the % may be the effect or the level left.

pIC50: −log10 of the molar value.

On to `COc1nc(/C=C/c2nc3n(n2)CCC[C@H]3c2ccccc2C(F)(F)F)ccc1-n1cnc(C)c1` [E-2212], for which the negative logarithm of the IC50 (pIC50) in [1] is 7.96.
Still for that read-out and setting: the figure for `COc1cc(/C=C/c2nc3n(n2)CCC[C@H]3c2ccccc2C(F)(F)F)ccc1C#N` is 6.56.
As to `COc1c(C#N)ccc2[nH]c(-c3cn4c(n3)[C@H](c3ccccc3Cl)O[C@@H](C)C4)cc12`, the pIC50 on Gamma-secretase was 7.18.
With `COc1cc(Nc2cccn3cc(-c4ccc(F)cc4)nc23)ccc1C#N`, the pIC50 in data set [1] was less than 5.00.
`COc1c(C#N)ccc2[nH]c(-c3nc4n(n3)CCCC4c3ccccc3C(F)(F)F)cc12` (racemic): the negative-log IC50 (pIC50) on Gamma-secretase is 7.44; in [1], 7.42 to 7.44.
With `COc1c(C#N)ccc2[nH]c(-c3cn4c(n3)[C@H](c3cc(C(F)(F)F)ccc3F)OCC4)cc12`, the concentration at 4 h in data set [2] is 10.6 µM; in data set [3], 16.3 µM. The pIC50 at Gamma-secretase was 7.39; in data set [1], 7.13. For the same compound, the inhibition in vivo at 30 mg/kg in the data set on Mus musculus [4] stood at 35%. Further, the Activity in the data set on Mus musculus [5] was found to be 41%.
In the case of `Cn1c(-c2nc3n(n2)CCCC3c2ccccc2C(F)(F)F)cc2cc(C#N)ccc21` (racemic), the results for the negative-log IC50 (pIC50) (at Gamma-secretase; in [1]) were 5.40 and less than 5.00, respectively.
For the compound `COc1c(C#N)ccc2[nH]c(-c3nc4n(n3)CCCC4c3ccc(F)cc3C)cc12` (racemic), the concentration at 4 h in data set [2] came out at 0.75 µM; in data set [3] it was 0.69 µM. In addition, the figures for the pIC50 (on Gamma-secretase; in [1]) were 7.60 and 7.55, respectively. The inhibition in vivo at 30 mg/kg in the data set on Mus musculus [4] turned out to be 45%. Also, the Activity in the data set on Mus musculus [5] was -9%.
With `Cc1cn(-c2ccc3[nH]c(-c4nc(-c5cccc(C(F)(F)F)c5)n(C)n4)cc3c2)cn1`, in data set [1], the pIC50 was 7.07.
For `COc1c(C#N)ccc2[nH]c(-c3cn4c(n3)[C@H](c3ccccc3Cl)C[C@@H](C)C4)cc12` (racemic), the pIC50 at Gamma-secretase is 7.82.
As to `COc1c(C#N)ccc2[nH]c(-c3nc4n(n3)CCOC4c3ccccc3C(F)(F)F)cc12` (racemic), the figures for the pIC50 (at Gamma-secretase; in data set [1]) were 7.14 and 7.39, respectively.
For `COc1c(C#N)ccc2[nH]c(-c3cn4c(n3)C(c3ccccc3Cl)CC(O)(CO)C4)cc12` (stereo unspecified), at Gamma-secretase, the pIC50 is 7.41.
On the same count and under the same terms, the value for `COc1c(C#N)ccc2[nH]c(-c3cn4c(n3)C(c3ccccc3Cl)CC(C)(O)C4)cc12` (stereo unspecified) was 7.66.
Regarding `COCc1ccccc1[C@@H]1OCCn2cc(-c3cc4c(OC)c(C#N)ccc4[nH]3)nc21`, the results for the pIC50 (on Gamma-secretase; in data set [1]) were 6.96 and 7.07, respectively.
With `COc1c(C#N)ccc2[nH]c(-c3cn4c(n3)[C@H](c3ccccc3Cl)O[C@H](C)C4)cc12`, the pIC50 at Gamma-secretase was 7.77.
Regarding `COc1c(C#N)ccc2[nH]c(-c3cn4c(n3)[C@H](c3ccccc3C(F)(F)F)OCC4)cc12` (single isomer, unassigned), the concentration at 4 h in [2] stood at 8.4 µM; in data set [3], 16.4 µM. In addition, the “Drug uptake(free)” value in data set [6] was 0.034 µM. Further, the pIC50 at Gamma-secretase is 7.74; in [1], 7.72. For the same compound, in the data set with Mus musculus [4], the inhibition in vivo at 30 mg/kg worked out at 73%. In [7], this compound came in with a Fu of 0.21%. In addition, the Activity with Mus musculus [5] was 10%.
As to `COc1c(C#N)ccc2[nH]c(-c3nc4n(n3)CCO[C@H]4c3cccc(F)c3C(F)(F)F)cc12`, the concentration at 4 h amounted to 1.7 µM in data set [2] and 9.6 µM in data set [3]. The “Drug uptake(free)” value in data set [6] came out at 0.009 µM. In addition, the negative logarithm of the IC50 (pIC50) (at Gamma-secretase; in [1]) was 7.23 throughout. Moreover, in the data set on Mus musculus [4], the inhibition in vivo at 30 mg/kg turned out to be 2%. Moreover, the Fu in data set [7] is given as 0.09%. Also, the Activity with Mus musculus [5] is 19%.
Take `COc1c(C#N)ccc2[nH]c(-c3cn4c(n3)[C@H](c3c(F)cccc3C(F)(F)F)OCC4)cc12`: the concentration at 4 h in data set [2] stood at 11.3 µM; in data set [3] it was 18.7 µM. Also, the pIC50 at Gamma-secretase was 7.44; in data set [1], 7.38. Further, the inhibition in vivo at 30 mg/kg in the data set with Mus musculus [4] stood at 40%. The Activity in the data set on Mus musculus [5] came to 136%.
Regarding `N#Cc1ccc2[nH]c(-c3nc4n(n3)CCCC4c3ccccc3C(F)(F)F)cc2c1` (racemic), the values for the pIC50 (on Gamma-secretase; in data set [1]) were 6.93 and 6.73, respectively.
On to `CCc1cc(CCC#N)ccc1N1CCc2c(C)nc(Nc3ccc(C#N)cc3)nc21`, for which the Activity in data set [8] came out at 240%. Besides, the pIC50 in [1] was 6.11.
Regarding `COc1c(C#N)ccc2[nH]c(-c3nc4n(n3)CCO[C@H]4c3ccccc3C(F)(F)F)cc12`, the concentration at 4 h in data set [2] was determined as 5.4 µM; in [3], 10.5 µM. The pIC50 at Gamma-secretase is 7.35; in data set [1], 7.38. Also, the inhibition in vivo at 30 mg/kg in the data set on Mus musculus [4] was 46%. In the data set with Mus musculus [5], the Activity is on record as 39%.
As to `COc1c(C#N)ccc2[nH]c(-c3nc4n(n3)CCO[C@H]4c3cc(C(F)(F)F)ccc3F)cc12`, the pIC50 at Gamma-secretase was 7.01; in data set [1], 6.97.
As for `COc1c(C#N)ccc2[nH]c(-c3nc4n(n3)CCO[C@H]4c3ccc(F)cc3C)cc12`, the concentration at 4 h in data set [2] was determined as 1.52 µM; in data set [3] it was 1.71 µM. Also, the values for the pIC50 (at Gamma-secretase; in [1]) were 7.49 and 7.47, respectively. In addition, in the data set on Mus musculus [4], the inhibition in vivo at 30 mg/kg came to 5%. Moreover, the Activity with Mus musculus [5] is given as -12%.
As to `N#Cc1ccc(Nc2nc(Cc3c(Cl)cccc3Cl)cc(NCC(O)c3ccccc3)n2)cc1` (stereo unspecified), the Activity in data set [8] stood at 244%. For the same compound, the pIC50 in data set [1] is 5.78.
For the compound `N#Cc1ccc2cc(-c3nc4n(n3)CCCC4c3ccccc3C(F)(F)F)[nH]c2c1` (racemic), the pIC50 on Gamma-secretase is 5.40; in [1], 5.07.
`COc1c(C#N)ccc2[nH]c(-c3cn4c(n3)[C@@H](c3ccccc3C(F)(F)F)OCC4)cc12`: the pIC50 was 6.46 on Gamma-secretase and 6.60 in data set [1].
As for `N#CCCNc1cc(Cc2c(Cl)cccc2Cl)nc(Nc2ccc(C#N)cc2)n1`, the Activity in data set [8] was determined as 242%. In addition, the pIC50 in data set [1] was 6.17.
As to `COc1c(C#N)ccc2[nH]c(-c3cn4c(n3)[C@H](c3ccc(F)cc3C)OCC4)cc12`, the concentration at 4 h in data set [2] was found to be 9.2 µM; in [3] it was 6.9 µM. Further, the “Drug uptake(free)” value in data set [6] was 0.016 µM. In addition, the pIC50 on Gamma-secretase was 7.64; in data set [1], 7.80. In addition, the inhibition in vivo at 30 mg/kg in the data set with Mus musculus [4] turned out to be 45%. Also, in data set [7], the Fu turned out to be 0.23%. In addition, the Activity with Mus musculus [5] was 122%.
Regarding `COc1cc(Nc2cccn3cc(-c4ccc(F)cc4)nc23)ccc1-n1cnc(C)c1`, in [1], the pIC50 was 6.74.
For the compound `COc1c(C#N)ccc2[nH]c(-c3nc4n(n3)CCO[C@H]4c3cccc(F)c3C)cc12`, the concentration at 4 h was 2.5 µM in [2] and 5.5 µM in data set [3]. Besides, in data set [6], the “Drug uptake(free)” value stood at 0.009 µM. For the same compound, the pIC50 on Gamma-secretase is 7.51; in data set [1] it was 7.72. Also, the inhibition in vivo at 30 mg/kg in the data set with Mus musculus [4] amounted to 33%. Also, in data set [7], the Fu is 0.17%. Besides, in the data set on Mus musculus [5], the Activity came to 60%.
In the case of `COc1c(C#N)ccc2[nH]c(-c3nc4n(n3)CCO[C@@H]4c3ccccc3C(F)(F)F)cc12`, the pIC50 is 6.22 on Gamma-secretase and 6.53 in [1].
On to `COc1c(C#N)ccc2[nH]c(-c3cn4c(n3)C(C(C)c3ccc(F)cc3)OCC4)cc12` (stereo unspecified), for which the pIC50 at Gamma-secretase was 6.66; in data set [1], 6.47.
Take `COc1c(C#N)ccc2[nH]c(-c3cn4c(n3)C(c3ccc(F)cc3C)CCC4)cc12` (racemic): the concentration at 4 h in data set [2] is 4.5 µM; in [3] it was 1.9 µM. Also, the pIC50 is 6.95 on Gamma-secretase and 7.30 in data set [1]. For the same compound, the inhibition in vivo at 30 mg/kg in the data set with Mus musculus [4] is 51%. In addition, the Activity with Mus musculus [5] is listed as 17%.
For `COc1nc(Nc2cccc3c2nc(-c2cccc(C(F)(F)F)c2)n3C)ccc1-n1cnc(C)c1`, the pIC50 in [1] was 8.15.
As for `COc1c(C#N)ccc2[nH]c(-c3cn4c(n3)[C@H](c3ccccc3Cl)OCC4)cc12`, the concentration at 4 h in data set [2] amounted to 8.3 µM; in data set [3] it was 23.8 µM. Moreover, the “Drug uptake(free)” value in data set [6] stood at 0.112 µM. For the same compound, the pIC50 on Gamma-secretase was 7.59; in data set [1] it was 7.64. The inhibition in vivo at 30 mg/kg in the data set with Mus musculus [4] was 60%. In data set [7], this compound registered a Fu of 0.47%. Besides, the Activity in the data set on Mus musculus [5] is listed as 61%.
For `COc1cc2[nH]c(-c3nc4n(n3)CCCC4c3ccccc3C(F)(F)F)cc2cc1C#N` (racemic), the pIC50 at Gamma-secretase was 6.97; in data set [1], 6.78.
For the compound `Cc1cn(-c2ccc3[nH]c(-c4nc5n(n4)CCCC5c4ccccc4C(F)(F)F)cc3c2)cn1` (stereo unspecified), in [1], the pIC50 is 7.34.
